test system: Rattus norvegicus; test: Inhibition of change in hind paw weight distribution in monosodium iodoacetate-induced osteoarthritis rat model at 10 mg/kg, ip after 2 hrs; format: organism-based; set-up: dose 10 mg/kg, route intraperitoneal; settings: in vivo; call rule not given here

Row | SMILES | Activity
1 | COc1cc(OC)cc(-c2ccc3ccc(C)nc3n2)c1 | Active

test system: Rattus norvegicus; test: Inhibition of change in hind paw weight distribution in monosodium iodoacetate-induced osteoarthritis rat model at 10 mg/kg, ip after 6 hrs; format: organism-based; set-up: dose 10 mg/kg, route intraperitoneal; settings: in vivo

Row | SMILES | Activity
2 | COc1cc(OC)cc(-c2ccc3ccc(C)nc3n2)c1 | Active

test system: Rattus norvegicus; test: Inhibition of change in hind paw weight distribution in monosodium iodoacetate-induced osteoarthritis rat model at 10 mg/kg, ip after 4 hrs; format: organism-based; set-up: dose 10 mg/kg, route intraperitoneal; settings: in vivo

Row | SMILES | Activity
3 | COc1cc(OC)cc(-c2ccc3ccc(C)nc3n2)c1 | Active

biological target: Metabotropic glutamate receptor 5 (Rattus norvegicus, UniProt P31424); test: Antagonist activity at rat mGlu5 receptor expressed in CHO cells assessed as inhibition of quisqualate-stimulated calcium mobilization; format: functional, cell-based; settings: not given
In short: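 CHO cells stably expressing rat mGlu5; inhibition of quisqualate-stimulated calcium mobilization read by FLIPR. Values are geometric means of two or more experiments.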

Sequence of Metabotropic glutamate receptor 5 (P31424 whole entry): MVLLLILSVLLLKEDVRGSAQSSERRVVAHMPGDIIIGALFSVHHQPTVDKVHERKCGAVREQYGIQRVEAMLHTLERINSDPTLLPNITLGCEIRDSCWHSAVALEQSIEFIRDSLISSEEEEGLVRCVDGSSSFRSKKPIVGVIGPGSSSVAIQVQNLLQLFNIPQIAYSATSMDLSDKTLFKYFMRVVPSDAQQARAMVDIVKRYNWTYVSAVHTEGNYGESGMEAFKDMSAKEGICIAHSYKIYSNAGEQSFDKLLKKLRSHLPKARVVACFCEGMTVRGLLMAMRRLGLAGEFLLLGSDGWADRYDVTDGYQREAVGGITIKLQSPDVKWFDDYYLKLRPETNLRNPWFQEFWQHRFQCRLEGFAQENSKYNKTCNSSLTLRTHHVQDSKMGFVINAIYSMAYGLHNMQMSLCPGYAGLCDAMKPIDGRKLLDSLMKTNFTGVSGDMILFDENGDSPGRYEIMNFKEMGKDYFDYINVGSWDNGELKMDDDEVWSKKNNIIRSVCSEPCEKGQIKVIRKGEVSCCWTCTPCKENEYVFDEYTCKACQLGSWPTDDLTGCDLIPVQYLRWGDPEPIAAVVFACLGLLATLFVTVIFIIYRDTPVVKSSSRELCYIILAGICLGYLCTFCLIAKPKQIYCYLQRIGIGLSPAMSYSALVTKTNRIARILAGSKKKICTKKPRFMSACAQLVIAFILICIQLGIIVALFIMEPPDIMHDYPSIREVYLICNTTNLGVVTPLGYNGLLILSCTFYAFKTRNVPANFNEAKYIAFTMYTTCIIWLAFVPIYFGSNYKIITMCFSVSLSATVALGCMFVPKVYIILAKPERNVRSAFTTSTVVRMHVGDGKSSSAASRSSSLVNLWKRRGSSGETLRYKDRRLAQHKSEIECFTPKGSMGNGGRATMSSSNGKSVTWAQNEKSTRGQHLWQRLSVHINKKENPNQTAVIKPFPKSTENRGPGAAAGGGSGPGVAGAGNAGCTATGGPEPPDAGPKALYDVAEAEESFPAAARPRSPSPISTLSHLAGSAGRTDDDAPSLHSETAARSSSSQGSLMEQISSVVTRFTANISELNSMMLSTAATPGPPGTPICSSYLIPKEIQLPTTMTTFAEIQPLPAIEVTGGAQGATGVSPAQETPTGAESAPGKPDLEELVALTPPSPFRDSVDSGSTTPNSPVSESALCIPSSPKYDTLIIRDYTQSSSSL

Row | SMILES | IC50 [nM]
4 | Cc1cccc(-c2cc3ncccc3cn2)c1 | 1270
5 | c1ccc(-c2ccc3cccnc3n2)cc1 | 1840
6 | COc1cc(C#N)cc(-c2cc3ncccc3cn2)c1 | 68
7 | Cc1ccc2ccc(-c3cccc(Cl)c3)nc2n1 | 177
8 | COc1cc(OC)cc(-c2ccc3ccc(C)nc3n2)c1 | 51.7
9 | N#Cc1cccc(-c2cnc3cccnc3c2)c1 | 18600
10 | COc1cccc(-c2cc3nc(C)ccc3cn2)c1 | 7900
11 | Cc1ccc2cnc(-c3ccccc3)cc2n1 | > 30000
12 | COc1cc(C#N)cc(-c2cc3nc(C)ccc3cn2)c1 | 6.19
13 | COc1cc(OC)cc(-c2ccc3cccnc3n2)c1 | 67
14 | Cc1cccc(-c2ccc3ccc(C)nc3n2)c1 | 277
15 | N#Cc1cc(F)cc(-c2cc3ncccc3cn2)c1 | 1590
16 | Cc1cccc(-c2ccc3cccnc3n2)c1 | 225
17 | Cc1ccc2ccc(-c3cc(F)cc(F)c3)nc2n1 | 181
18 | Cc1ccc2ccc(-c3cccc(Br)c3)nc2n1 | 47.9
19 | Cc1ccc(-c2cnc3cccnc3c2)cc1C | 12000
20 | Cc1ccc(-c2ccc3cccnc3n2)cc1C | 45
21 | N#Cc1cccc(-c2ccc3cccnc3n2)c1 | 115
22 | Cc1cccc(-c2cnc3cccnc3c2)c1 | 15700
23 | Cc1cc(F)cc(-c2cc3nc(C)ccc3cn2)c1 | 2930
24 | Cc1cc(F)cc(-c2cc3ncccc3cn2)c1 | 6570
25 | Cc1cccc(-c2cc3nc(C)ccc3cn2)c1 | 676
26 | c1ccc(-c2cc3ncccc3cn2)cc1 | > 30000
27 | COCOc1cc(C#N)cc(-c2cc3ncccc3cn2)c1 | 468
28 | COc1cc(OC)cc(-c2cc3ncccc3cn2)c1 | 6070
29 | Cc1ccc2ccc(-c3ccccc3)nc2n1 | 664
30 | COc1cc(C#N)cc(-c2cnc3cccnc3c2)c1 | 55
31 | Cc1ccc2ccc(-c3cccc(C#N)c3)nc2n1 | 480
32 | Cc1cc(C)cc(-c2cnc3cccnc3c2)c1 | > 30000
33 | COc1cc(OC)cc(-c2cc3nc(C)ccc3cn2)c1 | 345

— ChEMBL document CHEMBL1138230, “Synthesis and SAR comparison of regioisomeric aryl naphthyridines as potent mGlu5 receptor antagonists” (Bioorg Med Chem Lett, 2007)
